Experimental data as given in ChEMBL document CHEMBL4402581, “Monohydrazone Based G-Quadruplex Selective Ligands Induce DNA Damage and Genome Instability in Human Cancer Cells” (J Med Chem, 2020).
The source made the active and inactive calls. The rule behind the calls is not given here.

Legend:
Quadruplex DNA [1] = experiment: Stabilization of parallel Tel23 G4 quadruplex DNA assessed as change in melting temperature at 10 mol.equiv by circular dichroism melting assay; type: nucleic-acid assay
Procedure, shortened: (§1)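 CD melting from 20 to 100 °C at 1 °C/min, monitored at 264 nm (c-Kit1, c-Kit2, c-Myc, Tel23-p), 287 nm (Tel23-h) or 280 nm (hairpin). Ligand was at 10 mol equiv with folded DNA (15 μM G4, 30 μM hairpin). ΔTm is Tm with ligand minus Tm without, from curve fits, averaged over triplicates.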

Quadruplex DNA [2] = experiment: Effect on human Tel23 G4 quadruplex DNA architecture at 10 mol.equiv by circular dichroism spectral analysis; type: nucleic-acid assay
Procedure, shortened: (§2)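 CD spectra of 15 μM G4s or 30 μM hairpin in 20 mM K phosphate pH 7.0 with 5 mM KCl, after annealing. Recorded at 20 °C over 230–360 nm, three scans averaged, buffer baseline subtracted. Ligand was added at 10 mol equiv to the folded DNA from a 10 mM DMSO stock.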

Quadruplex DNA [3] = experiment: Stabilization of G4 quadruplex DNA in human U2OS cells assessed as colocalization of TRF2/[…] foci at 2 uM incubated for 24 hrs by immunofluorescence microscopy (reference value: 18.4 +/- 2.81%); type: cell-based
Quadruplex DNA [4] = experiment: Stabilization of c-Kit2 G4 quadruplex DNA assessed as change in melting temperature at 10 mol.equiv by circular dichroism melting assay; type: nucleic-acid assay; procedure, shortened: as §1
U2OS [5] = experiment: Induction of DNA damage in human U2OS cells assessed as increase in gammaH2AX phosphorylation at S139 at 10 uM incubated for 4 hrs by immunofluorescence microscopy; type: functional, cell-based
Procedure, shortened: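 U2OS cells were treated with 10 μM for 4 h, pre-extracted 3 min with CSK buffer containing 0.5% Triton X-100, and fixed in 2% paraformaldehyde. Co-stained 1 h for 53BP1 and γH2AX, with DAPI counterstain. Foci were counted per nucleus and normalized to the untreated mean, across three biological replicates.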

Quadruplex DNA [6] = experiment: Binding affinity at FAM/TAMRA-tagged c-Kit2 G4 quadruplex DNA assessed as melting temperature at 2 uM by FRET melting assay (reference value: 69.7 +/- 0.3 degreeC); type: nucleic-acid assay
Procedure, shortened: (§3)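 Dual FAM/TAMRA-labelled oligos (0.2 μM) in 20 mM K phosphate pH 7.0 with 5 mM KCl, annealed 90 °C 5 min, slow-cooled overnight, held 4 °C 24 h. The Tel21 parallel form was annealed at high DNA concentration. Ligand 2 μM. Unlabelled ds12 duplex competitor at 0, 5 or 10 μM final. Tm was read from FRET melting curves.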

[7] = Displacement of Thiazole orange from hairpin duplex DNA incubated for 3 mins by spectrofluorimetry
Procedure, shortened: (§4)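 Pre-folded DNA (0.25 μM) in K phosphate/KCl buffer was mixed with thiazole orange: 0.50 μM for G4s, 0.75 μM for duplex. Ligand was added stepwise from 0.5 to 10 equiv, with 3 min equilibration at 20 °C after each addition. Excitation 495 nm; emission read at 543 nm. Displacement % = 100 − (F/F0 × 100). DC50 is the concentration giving 50% displacement.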

Quadruplex DNA [8] = experiment: Displacement of Thiazole orange from parallel Tel23 G4 quadruplex DNA incubated for 3 mins by spectrofluorimetry; type: nucleic-acid assay; procedure, shortened: as §4
HeLa [9] = experiment: Cytotoxicity against human HeLa cells assessed as reduction in cell viability incubated for 24 hrs followed by 48 hrs of recovery in drug free medium by MTT assay; type: functional, cell-based
Procedure, shortened: (§5)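 Cells grown in DMEM with 10% FBS and 1% glutamine at 37 °C, 5% CO2, and seeded 25 × 10^4 per well. Treatment began 24 h after seeding and lasted 1 or 24 h, followed by 48 h in drug-free medium. MTT was added for 1 h at 37 °C, then DMSO solubilization and absorbance at 595 nm. IC50 came from linear regression; two independent experiments, each in triplicate.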

Quadruplex DNA [10] = experiment: Binding affinity at FAM/TAMRA-tagged parallel Tel21 G4 quadruplex DNA assessed as melting temperature at 2 uM by FRET melting assay (reference value: 55.4 +/- 0.2 degreeC); type: nucleic-acid assay; procedure, shortened: as §3
U2OS [11] = experiment: Cytotoxicity against human U2OS cells assessed as reduction in cell viability incubated for 24 hrs followed by 48 hrs of recovery in drug-free medium by MTT assay; type: functional, cell-based; procedure, shortened: as §5
Quadruplex DNA [12] = experiment: Displacement of Thiazole orange from c-Kit2 G4 quadruplex DNA incubated for 3 mins by spectrofluorimetry; type: nucleic-acid assay; procedure, shortened: as §4
U2OS [13] = experiment: Cytotoxicity against human U2OS cells assessed as reduction in cell viability incubated for 1 hr followed by 48 hrs of recovery in drug free medium by MTT assay; type: functional, cell-based; procedure, shortened: as §5
Quadruplex DNA [14] = experiment: Stabilization of G4 quadruplex DNA in human U2OS cells assessed as change in size of BG4 foci at 2 uM incubated for 24 hrs by immunofluorescence microscopy; type: cell-based
HeLa [15] = experiment: Cytotoxicity against human HeLa cells assessed as reduction in cell viability incubated for 1 hr followed by 48 hrs of recovery in drug free medium by MTT assay; type: functional, cell-based; procedure, shortened: as §5
Quadruplex DNA [16] = experiment: Binding affinity at FAM/TAMRA-tagged c-Kit2 G4 quadruplex DNA assessed as melting temperature at 2 uM in presence of 50 fold excess duplex DNA by FRET melting assay (reference value: 69.7 +/- 0.3 degreeC); type: nucleic-acid assay; procedure, shortened: as §3
[17] = Stabilization of hairpin-duplex DNA assessed as change in melting temperature at 10 mol.equiv by circular dichroism melting assay; procedure, shortened: as §1
U2OS [18] = experiment: Induction of DNA:RNA hybrid formation in human U2OS cells assessed as increase in R loop formation at 10 uM incubated for 60 mins by S9.6 immunofluorescence microscopy; type: functional, cell-based
Procedure, shortened: (§6)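 U2OS cells were treated at 10 μM for 5–60 min, 24 h after seeding, then fixed in cold methanol and permeabilized with acetone. Stained with S9.6 antibody and anti-nucleolin. The nucleolar signal was subtracted from total nuclear S9.6 fluorescence, and values were normalized to the untreated mean; two biological replicates.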

Quadruplex DNA [19] = experiment: Stabilization of c-Myc G4 quadruplex DNA assessed as change in melting temperature at 10 mol.equiv by circular dichroism melting assay; type: nucleic-acid assay; procedure, shortened: as §1
Quadruplex DNA [20] = experiment: Stabilization of G4 quadruplex DNA in human U2OS cells assessed as TRF2 foci per cell at 2 uM incubated for 24 hrs by immunofluorescence microscopy (reference value: 15.8 +/- 2.6%); type: cell-based
Quadruplex DNA [21] = experiment: Effect on c-Myc G4 quadruplex DNA architecture at 10 mol.equiv by circular dichroism spectral analysis; type: nucleic-acid assay; procedure, shortened: as §2
U2OS [22] = experiment: Induction of genome instability in human U2OS cells assessed as fold increase in micronuclei formation per 100 cells at 10 uM incubated for 24 hrs by immunofluorescence microscopy relative to control; type: functional
Procedure, shortened: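 U2OS cells were treated for 24 h, fixed in 4% paraformaldehyde, permeabilized with 0.5% Triton X-100, and stained with DAPI. Micronuclei were counted per 100 cells.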

U2OS [23] = experiment: Induction of DNA:RNA hybrid formation in human U2OS cells assessed as increase in R loop formation at 10 uM incubated for 30 mins by S9.6 immunofluorescence microscopy; type: functional, cell-based; procedure, shortened: as §6
Quadruplex DNA [24] = experiment: Displacement of Thiazole orange from parallel Tel23 G4 quadruplex DNA incubated for 3 mins by spectrofluorimetry relative to control; type: nucleic-acid assay; procedure, shortened: as §4
Quadruplex DNA [25] = experiment: Displacement of Thiazole orange from c-Kit2 G4 quadruplex DNA incubated for 3 mins by spectrofluorimetry relative to control; type: nucleic-acid assay; procedure, shortened: as §4

CC(C)(C)c1cc(/C=N/NC(=N)N)c(O)c(/C=C2/C(=O)Nc3c2ccc2ccccc32)c1.Cl
Activity (Quadruplex DNA [1]): Active
Activity (Quadruplex DNA [2]): inactive
Activity (Quadruplex DNA [3]): 16.4%
Activity (Quadruplex DNA [4]): Active
Activity (U2OS [5]): Active
Tm (Quadruplex DNA [6]): 77.9 °C
DC50 [7]: 8.57 µM
DC50 (Quadruplex DNA [8]): 0.48 µM
IC50 (HeLa [9]): 0.75 µM
Tm (Quadruplex DNA [10]): 68.6 °C
IC50 (U2OS [11]): 2.06 µM
DC50 (Quadruplex DNA [12]): 7.8 µM
IC50 (U2OS [13]): 12.5 µM
Activity (Quadruplex DNA [14]): inactive
IC50 (HeLa [15]): 3.94 µM
Tm (Quadruplex DNA [16]): 76.5 °C
Activity [17]: Active
Activity (U2OS [18]): Active
Activity (Quadruplex DNA [19]): Active
Activity (Quadruplex DNA [20]): 15%
Activity (Quadruplex DNA [21]): inactive
fold change (FC) (U2OS [22]): 3
Activity (U2OS [23]): Active
inhibition (Quadruplex DNA [24]): 80%
inhibition (Quadruplex DNA [25]): 100%
